For data set [1], the system named is Leishmania major promastigotes (vaccine strain MRHO/IR/75/ER). The conditions noted are these: read-out: Anti-promastigote activity IC50; L. major promastigotes; previous compounds 1a-b; ref Tahghighi et al. 2013; cited from earlier work.
The subject of data set [2] is amastigote form of L. major in murine peritoneal macrophages. The settings on record: previous compounds 1a-b; result in words; ref Tahghighi et al. 2013; cited from earlier work.
Data set [3] relates to mouse peritoneal macrophages. The settings on record: read-out: Cytotoxicity CC50, previous compounds 1a-b, ref Tahghighi et al. 2013; cited from earlier work.
Data set [4] deals with Leishmania major promastigotes (vaccine strain MRHO/IR/75/ER). In words: Antileishmanial activity against Leishmania major promastigotes. The conditions noted are these: for IC50: Leishmania major, 24 h, read-out: Anti-promastigote activity IC50. The format is cell-based.
Data set [5] is described as follows: Toxicity against macrophages. The format is cell-based, mouse. The settings on record: BALB/c, mouse, mouse peritoneal macrophages. Summed up: (§1)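 BALB/c peritoneal macrophages, collected by PBS lavage, were kept in RPMI 1640 with 10% heat-inactivated FBS, 2mM glutamine and penicillin/streptomycin. Cells were seeded at 2×10^5/well and allowed to adhere. Medium was replaced with a graded series of test compound for 24 h at 37 °C, 5% CO2, with a DMSO negative control. Viability was read by MTT. Two independent experiments were run in triplicate, and CC50 was taken by linear regression.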

In data set [6] the test system is mouse peritoneal macrophages. The experiment in a line: Toxicity against macrophages. The format is cell-based. The settings on record: CC50 macrophages / IC50 promastigotes. A digest of the protocol:
as §1

Each structure is given as a SMILES string. Where two headings read alike, the source gives them in different places.

On to `O=[N+]([O-])c1ccc(-c2nnc(NCCCO)s2)o1` [Compound 1a, 3-(5-(5-nitrofuran-2-yl)-1,3,4-thiadiazol-2-ylamino) propan-1-ol], for which the IC50 in data set [1] is 18 ± 0.2 µM. Further, the “Number of intracellular amastigotes per macrophage, percentage of macrophage infectivity and infectivity index compared with control group” value in data set [2] is recorded as “decreased”. Moreover, in data set [3], the CC50 is 62.3 µM.

On to `O=[N+]([O-])c1ccc(-c2nnc(NCCCO)s2)s1` [Compound 1b, 3-(5-(5-nitrothiophen-2-yl)-1,3,4-thiadiazol-2-ylamino) propan-1-ol], for which, in data set [4] (promastigote IC50, 1b versus 1a), the “fold more potent than 5-nitrofuran counterpart 1a” value is on record as 6 fold. Moreover, the IC50 in data set [1] was 3 ± 0.41 µM. For the same compound, the “Number of intracellular amastigotes per macrophage, percentage of macrophage infectivity and infectivity index compared with control group” value in data set [2] is “decreased”. The CC50 in data set [3] is 42.2 µM.

As for `O=[N+]([O-])c1ccc(-c2nnc(N3CCC(O)CC3)s2)o1` [Compound 5a, 1-(5-(5-nitrofuran-2-yl)-1,3,4-thiadiazol-2-yl)piperidin-4-ol], the IC50 in data set [4] came to 68.9 ± 0.107 µM. The compound further gave a CC50 at 24 h in data set [5] of 78.5 µM. The “SI (selectivity index CC50/IC50)” value in data set [6] was 1.14.

Regarding `O=[N+]([O-])c1ccc(-c2nnc(N3CCC(O)CC3)s2)s1` [Compound 5b, 1-(5-(5-nitrothiophen-2-yl)-1,3,4-thiadiazol-2-yl)piperidin-4-ol], in data set [4], the IC50 worked out at 27 ± 0.12 µM. In data set [5], this compound yielded a CC50 at 24 h of 63.6 µM. Further, in data set [6], the “SI (selectivity index CC50/IC50)” value is 2.35.

Take `OC(Cn1cncn1)(Cn1cncn1)c1ccc(F)cc1F` [Fluconazole, reference compound]: in data set [4], the IC50 came to 941.1 ± 4.98 µM.

The values above are taken from article PMC5629310 (Journal of Arthropod-Borne Diseases, 2017).
